Source: PubChem
VIM-2 inh: VIM-2 metallo-beta-lactamase inhibitors, primary screen, biochemical, epi-absorbance readout, Pseudomonas aeruginosa enzyme; purified VIM-2, nitrocefin hydrolysis, epi-absorbance fluorescence; inhibition, % at 5.6 µM; 290,000 tested, 0.89% active;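 active = inhibition above the mean of all tested compounds plus 3 SD, cutoff set per screening run, cut at about 7.5% in these data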;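 note: red hydrolysis product quenches plate fluorescence so inhibitors raise well fluorescence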
PglD DTNB: C. jejuni PglD acetyltransferase inhibitors, primary screen, biochemical, DTNB colorimetric, single point; purified PglD enzyme, DTNB colorimetric CoA detection; inhibition, % at 12.5 µM; 360,000 tested, 0.098% active; AID 602405, 2012; in the data active = inhibition above about 16%, passing the limit was not always enough
PDI turbidity: inhibitors of human PDI, primary screen, biochemical, turbidity, single point, plate reader; Protein disulfide-isomerase (Homo sapiens), P07237; PDI insulin aggregation turbidity, A650, 90 min; inhibition, % at 10 µM; 350,000 tested, 0.052% active;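 active = mean inhibition across replicates of 30% or more, whatever share of single replicates reach that level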
Target sequence (P07237 whole entry, looked up): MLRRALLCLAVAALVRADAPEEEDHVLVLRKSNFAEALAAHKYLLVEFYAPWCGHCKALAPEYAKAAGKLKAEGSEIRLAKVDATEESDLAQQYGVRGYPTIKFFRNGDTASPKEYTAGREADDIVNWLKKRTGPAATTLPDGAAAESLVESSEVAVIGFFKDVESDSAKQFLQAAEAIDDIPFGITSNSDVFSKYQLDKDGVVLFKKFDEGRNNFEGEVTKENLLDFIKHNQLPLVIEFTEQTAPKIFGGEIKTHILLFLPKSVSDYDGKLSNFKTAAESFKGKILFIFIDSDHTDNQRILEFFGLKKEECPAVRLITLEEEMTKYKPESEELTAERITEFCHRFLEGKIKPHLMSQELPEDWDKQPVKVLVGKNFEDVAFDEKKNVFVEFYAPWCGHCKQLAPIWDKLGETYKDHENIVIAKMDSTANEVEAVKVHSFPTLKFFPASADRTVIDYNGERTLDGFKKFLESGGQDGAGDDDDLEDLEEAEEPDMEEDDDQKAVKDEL
IMP-1 inhibitor: IMP-1 metallo-beta-lactamase inhibitors, primary screen, biochemical, epi-absorbance readout, Pseudomonas aeruginosa enzyme. metallo-beta-lactamase IMP-1 (Pseudomonas aeruginosa). purified IMP-1, nitrocefin hydrolysis, epi-absorbance fluorescence. inhibition, % at 5.6 µM. 290,000 tested, 0.45% active. AID 1556, 2009;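 active = inhibition above the mean plus 3 SD of all compounds in the same screening run, cut at about 4.5% in these data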
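System – purified recombinant IMP-1 beta-lactamase · Input – IMP-1 dispensed at 0.2 nM · Timing – 15 min preincubation plus 25 min reaction at 25 °C · Signal – Epi-absorbance fluorescence, 480 nm excitation, 530 nm emission · Measure – percent IMP-1 inhibition derived from blank-referenced optical density · Controls – Enzyme-plus-DMSO low control, enzyme-free DMSO high control · Replication – singlicate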
ERp5 block: inhibitors of ERp5-driven insulin aggregation, primary screen, biochemical, turbidity, absorbance 650 nm, single point; 90 min; inhibition, % at 9.99 µM; 350,000 tested, 0.05% active;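 active = mean replicate inhibition above about 25%, with every replicate also reaching it, limit read from the data, passing the limit was not always enough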
PvdQ acylase: P. aeruginosa PvdQ acylase inhibitors, primary screen, biochemical, fluorescence, plate reader and imaging, single point | 340,000 tested, 0.063% active | purified PvdQ acylase | PvdQ acylase [Pseudomonas aeruginosa LESB58] | AID 488965, 2010 | inhibition, % at 10 µM; in the data active = inhibition above about 30%, passing the limit was not always enough
A number is an active result; – = inactive; · = not tested or not shown. Only some compounds are listed: those with a hit (about 1% of all), similar ones and a draw of the others.

SMILES | VIM-2 inh | PglD DTNB | PDI turbidity | IMP-1 inhibitor | ERp5 block | PvdQ acylase
O=C(O)[C@H]1[C@H](CO)[C@H]2Cn3c(ccc(C4=CCCCC4)c3=O)[C@H]2N1C(=O)Cc1cccnc1 | · | · | · | · | – | ·
CCOC(=O)c1c(NC(=O)c2ccc(S(=O)(=O)N3CCOCC3)cc2)sc2c1CCN(C)C2 | 8.6 | – | – | – | – | –
C[C@@H]1CN([C@H](C)CO)S(=O)(=O)c2ccc(C#CCN(C)C)cc2O[C@H]1CN(C)Cc1ccccn1 | · | – | · | · | – | ·
CNC[C@H]1Oc2ccc(NC(=O)Cc3ccccc3)cc2CC(=O)N([C@H](C)CO)C[C@H]1C | · | – | · | · | – | ·
Cc1ccc(N2CC(C(=O)Nc3ccncc3)CC2=O)cc1 (stereo unspecified) | – | – | – | – | · | –
O=C(CCN1C(=O)/C(=C/c2ccco2)SC1=S)Nc1ccc(C(=O)O)c(O)c1 | – | – | – | – | – | –
COc1ccc(S(=O)(=O)N(C)C[C@@H]2Oc3c(NC(=O)C4CCCCC4)cccc3C(=O)N([C@@H](C)CO)C[C@@H]2C)cc1 | · | – | · | · | · | ·
CC(=O)c1nc(N2C(=O)CC(Cc3cc(C)cc(C)c3)C2=O)sc1C (stereo unspecified) | – | · | – | – | · | –
Fc1ccc(CNCc2cccc(Br)c2)cc1 | – | – | – | – | – | 31
CO[C@H]1CN(C)C(=O)c2ccc(NS(=O)(=O)c3ccc(C)cc3)cc2OC[C@H](C)N(C(=O)NC(C)C)C[C@@H]1C | · | · | · | · | – | ·
C[C@H]1CCCCO[C@@H](CN(C)C(=O)CCC(F)(F)F)[C@@H](C)CN([C@@H](C)CO)C(=O)c2cc(NS(C)(=O)=O)ccc2O1 | · | – | · | · | – | ·
CC(C(=O)O)N1C(=O)C2C3CC(C2C1=O)C1C(c2ccccc2)c2sc(=O)[nH]c2SC31 (stereo unspecified) | – | – | – | 6.5 | – | –
CC(=O)N(c1ccccc1)C1SC(=O)N(c2ccccc2)C1=O (stereo unspecified) | – | · | – | 6.5 | – | –
CCCCNC(=O)CSc1nnc(Cc2ccccc2)n1CC | – | – | – | 4.5 | · | –
CCCc1nc2c(=O)n(C)c(=O)nc-2n(C)n1 | – | – | 160 | – | 85 | –
Cc1cc(=O)oc2cc(OC(C)C(=O)NC3CCN(Cc4ccccc4)CC3)ccc12 (stereo unspecified) | – | – | – | – | – | –
C[C@@H]1CN([C@H](C)CO)C(=O)c2cc(C#CC3CC3)cnc2O[C@@H]1CN(C)C(=O)c1ccccc1 | · | – | · | · | – | ·
O=C(Nc1ccccc1)c1ccc(-c2ccc([N+](=O)[O-])cc2)o1 | – | · | – | 5.0 | – | –
O=C(O)C(CCCCN1C(=O)c2ccccc2C1=O)N1C(=O)c2ccccc2C1=O (stereo unspecified) | – | – | – | 18 | · | –
O=C(NCc1cccs1)C1CCCN(c2nc3ccccc3o2)C1 (stereo unspecified) | – | – | – | 4.8 | · | –
CC(Oc1cc2oc(=O)c3c(c2cc1Cl)CCCC3)C(=O)NCc1ccccn1 (stereo unspecified) | – | – | – | – | – | –
COc1ccc(O)c(/C=N/NC(=S)Nc2cccc(S(=O)(=O)N(C)C)c2)c1 | 11 | – | – | – | · | –
COCC#Cc1ccc2c(c1)O[C@H](CN(C)Cc1ccc(F)cc1)[C@H](C)CN([C@H](C)CO)S2(=O)=O | · | – | · | · | – | ·
COc1ccc2c3c([nH]c2c1)[C@H](CO)N(C(=O)Nc1ccc(F)cc1)CC31CCN(Cc2cc(F)ccc2F)CC1 | · | · | · | · | – | ·
Oc1ccc2ccccc2c1/C=N/Nc1nnc(-c2ncc[nH]2)c2ccccc12 | – | · | – | 36 | · | –
SMILES | VIM-2 inh | PglD DTNB | PDI turbidity | IMP-1 inhibitor | ERp5 block | PvdQ acylase
Cc1noc(C)c1NC(=O)NCC[C@@H]1CC[C@@H](NC(=O)c2ccncc2)[C@H](CO)O1 | · | – | · | · | – | ·
O=C1/C(=C/c2ccco2)SC(=S)N1CC1CCCO1 (stereo unspecified) | – | – | – | 5.4 | – | –
COc1ccc(-c2ccc([C@H]3[C@H](CO)N4C(=O)CNC[C@@H]34)cc2)cc1 | · | · | · | · | – | ·
COCC#Cc1ccc2c(c1)O[C@H](CN(C)C(=O)Nc1ccc(OC)cc1)[C@H](C)CN([C@H](C)CO)S2(=O)=O | · | – | · | · | – | ·
COC(=O)c1ccc(OC(=O)c2ccco2)cc1 | – | – | – | – | · | 81
CN1C(=O)NC(c2ccccc2)C2=C1CN(c1cccc(C(F)(F)F)c1)C2=O (stereo unspecified) | – | – | 31 | – | · | –
O=C(CCN1C(=O)/C(=C\c2ccco2)SC1=S)Nc1ccc(C(=O)O)c(O)c1 | – | – | – | 8.0 | – | –
CC(C(=O)O)N1C(=O)/C(=C/C=C/c2ccco2)SC1=S (stereo unspecified) | – | – | – | 5.8 | · | –
CN(C[C@H]1[C@@H](c2ccc(C3=CCCC3)cc2)[C@@H](CO)N1CCC(F)(F)F)S(C)(=O)=O | · | · | · | · | – | ·
COc1cc(OC)cc(C(=O)Nc2ccc(Cn3ccnc3)cc2)c1 | – | – | – | – | – | –
N#CC(C(=O)NCc1ccccc1)c1nc2ccccc2nc1N1CCCC1 (stereo unspecified) | – | – | – | 8.2 | · | –
CCOC(=O)c1[nH]c2ccc(F)cc2c1NC(=O)c1ccccc1C(=O)O | 9.8 | – | – | – | – | –
O=C(/C=C/Nc1cccc(C(F)(F)F)c1)C(F)(F)F | – | · | – | 5.9 | – | –
CCOC(=O)c1ccc(NC(=O)Cn2nnc(-c3ccccc3F)n2)cc1 | – | · | – | – | · | –
COC(=O)c1cc(-c2ccc(OC)c(OC)c2)c2c(=O)[nH]c(=O)n(C)c2n1 | 9.4 | – | – | – | – | –
Cc1noc(C)c1NC(=O)N(C)C[C@@H]1Oc2ccc(NC(=O)Cc3cn(C)c4ccccc34)cc2C(=O)N([C@@H](C)CO)C[C@H]1C | · | – | · | · | – | ·
COc1ccc2ccccc2c1/C=N/N1C(=O)CSC1=S | – | · | – | 22 | – | –
CC(=O)N1N=C(c2ccc(Cl)cc2)CC1c1ccco1 (stereo unspecified) | 9.9 | · | – | – | – | –
Cc1cc(=O)[nH]c(SCC(=O)Nc2ccc(F)cc2)c1C#N | – | – | – | – | – | –
Cc1ccc(S(=O)(=O)N(C)C[C@H]2Oc3ccc(NC(=O)Nc4ccc5c(c4)OCO5)cc3CC(=O)N([C@H](C)CO)C[C@H]2C)cc1 | · | – | · | · | – | ·
CN(C)CCN1C(=O)C2C3C=CC(C3)C2C1=O (stereo unspecified) | – | · | – | – | – | –
COc1cccc(C(=O)NC2CC(C)(C)NC(C)(C)C2)c1OC | – | – | – | 16 | – | –
Cc1cc([N+](=O)[O-])cc2c1NCC1CC=CC21 (stereo unspecified) | – | · | – | – | – | –
O=C(COc1cc2oc(=O)c3c(c2cc1Cl)CCC3)NCc1ccccn1 | 10 | – | – | – | – | –
O=C1CSC(=S)N1/N=C/c1c(F)cccc1F | – | – | – | 12 | – | –
O=S(=O)(NC[C@H]1CC[C@@H]2NC[C@@H]2O1)c1ccccc1F | · | · | · | · | – | ·
COC(=O)COc1ccc(-c2nn(C)c(=O)c3ccccc23)cc1 | – | – | – | – | · | –
